Source: ChEMBL document CHEMBL1150066, “Cytotoxic activity of tetraprenylphenols related to suillin, an antitumor principle from Suillus granulatus” (J Nat Prod, 1992)
Converted amounts (≈) assume the structure as drawn.

Assays:
Assay type in all cases: functional, cell-based; call rule not given here
[1] = system: P388; test: Cytotoxicity against mouse P388 cells after 72 hrs by MTT assay; details: P388, 72 h
Procedure, shortened: (§1)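 Cells per well: NSCLC-N6 0.2×10^5, KB 0.1×10^5, P388 0.05×10^5, in RPMI 1640 with 5% fetal calf serum, penicillin/streptomycin and 2 mM glutamine. Test solution added at decreasing concentrations in duplicate wells, then 72 h at 37° in 5% CO2. MTT added for 4 h, formazan dissolved in […], A570 read. IC50 taken from the dose/effect curve relative to controls.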

[2] = Cytotoxicity against human NSCLC-N6 cells after 72 hrs by MTT assay; details: NSCLC-N6, 72 h; procedure, shortened: as §1
[3] = system: KB; test: Cytotoxicity against human KB cells at 10 ug/ml after 72 hrs by MTT assay
[4] = system: KB; test: Cytotoxicity against human KB cells after 72 hrs by MTT assay; procedure, shortened: as §1
[5] = system: KB; test: Cytotoxicity against human KB cells at 5 ug/ml after 72 hrs by MTT assay
[6] = system: P388; test: Cytotoxicity against mouse P388 cells at 5 ug/ml after 72 hrs by MTT assay
[7] = Cytotoxicity against human NSCLC-N6 cells at 5 ug/ml after 72 hrs by MTT assay

| SMILES | IC50 [1] | IC50 [2] | IC50 [3] | IC50 [4] | IC50 [5] | IC50 [6] | IC50 [7] |
| --- | --- | --- | --- | --- | --- | --- | --- |
| COc1ccc(OC)c(OC)c1C/C=C(\C)CC/C=C(\C)CC/C=C(\C)CCC=C(C)C | > 10 µg/mL | > 10 µg/mL | Not Active |  |  |  |  |
| CC(=O)Oc1ccc2c(c1OC(C)=O)C=CC(C)(CC/C=C(\C)CC/C=C(\C)CCC=C(C)C)O2 (configuration not stated) | 0.3 µg/mL (≈ 0.624 µM) | 0.7 µg/mL (≈ 1.46 µM) |  | 1 µg/mL (≈ 2.08 µM) |  |  |  |
| CC(=O)Oc1ccc2c(c1OC(C)=O)CCC(C)(CCCC(C)CCCC(C)CCCC(C)C)O2 (configuration not stated) | 0.7 µg/mL (≈ 1.43 µM) | 0.9 µg/mL (≈ 1.84 µM) |  | 1.1 µg/mL (≈ 2.25 µM) |  |  |  |
| CC(=O)Oc1cc(C/C=C(\C)CC/C=C(\C)CC/C=C(\C)CCC=C(C)C)c(OC(C)=O)c(OC(C)=O)c1 | 0.4 µg/mL (≈ 0.762 µM) | 0.8 µg/mL (≈ 1.52 µM) |  | 0.9 µg/mL (≈ 1.72 µM) |  |  |  |
| CC(=O)Oc1ccc(O)c(O)c1CCC(C)CCCC(C)CCCC(C)CCCC(C)C (configuration not stated) | 8.2 µg/mL (≈ 18.3 µM) | 4.5 µg/mL (≈ 10 µM) |  | 6.3 µg/mL (≈ 14 µM) |  |  |  |
| CC(=O)Oc1ccc(OC(C)=O)c(OC(C)=O)c1CCC(C)CCCC(C)CCCC(C)CCCC(C)C (configuration not stated) | > 16.6 µg/mL | 9 µg/mL (≈ 16.9 µM) |  | > 10 µg/mL |  |  |  |
| COc1ccc(OC(C)=O)c(C/C=C(\C)CC/C=C(\C)CC/C=C(\C)CCC=C(C)C)c1OC | 3.7 µg/mL (≈ 7.89 µM) | 5.8 µg/mL (≈ 12.4 µM) |  | 7.5 µg/mL (≈ 16 µM) |  |  |  |
| CC(=O)Oc1c(O)ccc(O)c1C/C=C(\C)CC/C=C(\C)CC/C=C(\C)CCC=C(C)C | 0.9 µg/mL (≈ 2.04 µM) | 2.9 µg/mL (≈ 6.58 µM) |  | 2.5 µg/mL (≈ 5.67 µM) |  |  |  |
| CC(=O)Oc1ccc(OC(C)=O)c(OC(C)=O)c1C/C=C(\C)CC/C=C(\C)CC/C=C(\C)CCC=C(C)C | 5 µg/mL (≈ 9.53 µM) | 1.9 µg/mL (≈ 3.62 µM) |  | 2 µg/mL (≈ 3.81 µM) |  |  |  |
| COc1c(O)cc(O)cc1C/C=C(\C)CC/C=C(\C)CC/C=C(\C)CCC=C(C)C | 2.1 µg/mL (≈ 5.09 µM) | 2.2 µg/mL (≈ 5.33 µM) |  | 5 µg/mL (≈ 12.1 µM) |  |  |  |
| CC(=O)Oc1c(O)cc(O)cc1C/C=C(\C)CC/C=C(\C)CC/C=C(\C)CCC=C(C)C | 2.3 µg/mL (≈ 5.22 µM) | 2.3 µg/mL (≈ 5.22 µM) |  |  | Not Active |  |  |
| COc1ccc(O)c(O)c1C/C=C(\C)CC/C=C(\C)CC/C=C(\C)CCC=C(C)C | 2.8 µg/mL (≈ 6.79 µM) | > 5 µg/mL |  |  | Not Active |  |  |
| CC(C)=CCC/C(C)=C/CC/C(C)=C/CCC1(C)C=Cc2c(ccc(O)c2O)O1 (configuration not stated) |  |  |  |  | Not Active | Not Active | Not Active |
| CC(=O)Oc1ccc(O)c(O)c1C/C=C(\C)CC/C=C(\C)CC/C=C(\C)CCC=C(C)C [TETRAPRENYLPHENOLSUILLIN] | 0.8 µg/mL (≈ 1.82 µM) | 1 µg/mL (≈ 2.27 µM) |  | 0.7 µg/mL (≈ 1.59 µM) |  |  |  |
